GI50 and Activity data for 40 molecules are collected here from ChEMBL document CHEMBL1144746, “Structural simplification of bioactive natural products with multicomponent synthesis. 2. antiproliferative and antitubulin activities of pyrano[3,2-c]pyridones and pyrano[3,2-c]quinolones” (2008).

One experiment relates to HeLa. In words: Antiproliferative activity against human HeLa cells assessed as cell viability after 48 hrs by MTT assay. Format: functional. In short, it runs like this:
(§1)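 Cells plated at 2 × 10^4 cells/mL and allowed to adhere for 24 h, then exposed to compounds for 48 h. MTT reagent (5 mg/mL stock) added for 2 h, formazan dissolved in DMSO, OD read at 490 nm.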

The subject of experiment [1] is Jurkat. In words: Induction of apoptosis in human Jurkat cells at 5 uM by annexin V/propidium iodide assay. In kind it is functional, cell-based. The gist of the method:
(§2)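 Jurkat cells at 2 × 10^5 cells/mL exposed to compounds, with DMSO control. Exposure was 5 μM for 36 h, 1 μM for 12–60 h, or 48 h across a range of doses. Cells stained with Annexin-V-FITC/propidium iodide in HHB with CaCl2 for 20 min at 37 °C. Flow cytometry gives % Annexin-V-positive cells; four replicates, experiment repeated twice.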

The next experiment concerns MCF7. Put plainly: Antiproliferative activity against human MCF7 cells assessed as cell viability after 48 hrs by MTT assay. Format: functional. The settings on record: MCF7, 48 h. The gist of the method: as §1
Experiment [2] is filed under the species Bos taurus. Put plainly: Induction of bovine tubulin polymerization at 3 uM relative to control. In short, it runs like this: (§3)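 Purified bovine tubulin incubated at 37 °C in buffer with 10% glycerol and 1 mM GTP, each agent in a separate run against a 0.05% DMSO control. Polymerization followed kinetically by fluorescence increase on a plate reader.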

Experiment [3] relates to Jurkat. In words: Induction of apoptosis in human Jurkat cells assessed as oligonucleosomal DNA fragments at 0.4 uM after 36 hrs by DNA laddering assay. Format: functional, cell-based. The gist of the method: (§4)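 About 1 × 10^6 Jurkat cells treated for 36 h. Cells lysed in Tris-HCl pH 8/EDTA/0.5% SDS/proteinase K at 55 °C for 60 min, then RNase at 55 °C for 60 min. Cleared lysate run on a 1.5% agarose gel with ethidium bromide at 80 V for about 1 h and viewed under UV.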

For experiment [4], the species on record is Bos taurus. In words: Inhibition of bovine tubulin polymerization at 25 uM. In short, it runs like this: as §3
In experiment [5] the test system is Jurkat. In words: Cell cycle arrest in human Jurkat cells assessed as accumulation at G2/M phase at 1 uM after 24 hrs by flow cytometry. Format: functional. In short, it runs like this:
(§5)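 Cells stained with Vybrant DyeCycle Orange in HHB (1 μL dye per mL) for 30 min at 37 °C in the dark, then analysed by flow cytometry. % relative DNA content ± SD, two independent experiments each in triplicate.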

The subject of experiment [6] is Jurkat. In words: Induction of apoptosis in human Jurkat cells by annexin V/propidium iodide assay. In kind it is functional, cell-based. The settings on record: TDE = time-dependent effect. The gist of the method:
as §2

In experiment [7] the test system is Jurkat. In words: Induction of apoptosis in human Jurkat cells assessed as oligonucleosomal DNA fragments at 1.5 uM after 36 hrs by DNA laddering assay. Format: functional, cell-based. In short, it runs like this:
as §4

In experiment [8] the test system is Jurkat. In words: Induction of apoptosis in human Jurkat cells assessed as morphological changes after 2 hrs by light microscopy. Format: functional, cell-based. The gist of the method: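 Jurkat cells exposed to compound at 1 μM for 2 h, with 0.1% DMSO as control. Finger-like extensions and shriveling scored by light microscopy.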
Experiment [9] concerns Jurkat. Put plainly: Cell cycle arrest in human Jurkat cells assessed as accumulation at G0/G1 phase at 1 uM after 24 hrs by flow cytometry. Format: functional. In short, it runs like this: as §5
Experiment [10] concerns Jurkat. In words: Cell cycle arrest in human Jurkat cells assessed as accumulation at S phase at 1 uM after 24 hrs by flow cytometry. Format: functional. In short, it runs like this:
as §5

In experiment [11] the test system is Jurkat. Put plainly: Induction of apoptosis in human Jurkat cells at 100 nM by annexin V/propidium iodide assay.

Structures are written as SMILES. Activity calls are given as the source filed them. No cut-off for these calls is given here.

Turning to `Cc1cc2c(c(=O)n1C)C(c1ccc(F)c(Br)c1)C(C#N)=C(N)O2` (stereo not given), in the experiment on HeLa, the GI50 is 6400 nM. Further, the result in the experiment with Jurkat [1] was Active.

On to `Cc1cc2c(c(=O)n1C)C(c1cccc([N+](=O)[O-])c1)C(C#N)=C(N)O2` (stereo not given), for which the GI50 in the experiment with HeLa turned out to be 35000 nM.

For the molecule `Cc1cc2c(c(=O)n1C)C(c1ccc(N(C)C)c(Br)c1)C(C#N)=C(N)O2` (stereo not given), the GI50 in the experiment with HeLa was determined as 330 nM. The result with Jurkat [1] was Active.

Regarding `COc1cc(C2C(C#N)=C(N)Oc3c2c(=O)n(C)c2ccccc32)cc(Br)c1OC(C)=O` (stereo not given), the GI50 in the experiment with HeLa was 180 nM; in the experiment on MCF7, 25 nM.

In the case of `Cn1c(=O)c2c(c3ccccc31)OC(N)=C(C#N)C2c1cncc(Br)c1` (stereo not given), the GI50 is 13 nM in the experiment with HeLa and 15 nM with MCF7.

As to `Cc1cc2c(c(=O)n1C)C(c1ccc(Cl)c(Cl)c1)C(C#N)=C(N)O2` (stereo not given), in the experiment with HeLa, the GI50 was found to be 18300 nM. Moreover, in the experiment with Jurkat [1], the result was inactive.

For the molecule `COc1cc(C2C(C#N)=C(N)Oc3cc(C)n(C)c(=O)c32)cc(Br)c1OC` (stereo not given), the 50% growth inhibitory concentration (GI50) in the experiment with HeLa turned out to be 580 nM. Also, the result in the experiment on Jurkat [1] was Active.

As to `COc1cc(C2C(C#N)=C(N)Oc3cc(C)n(C)c(=O)c32)cc(Br)c1OC(C)=O` (stereo not given), the GI50 in the experiment with HeLa amounted to 3500 nM. In addition, in the experiment with Jurkat [1], the outcome was Active.

`COc1cc(C2C(C#N)=C(N)Oc3c2c(=O)n(C)c2ccccc32)ccc1O` (stereo not given): the results for the GI50 in the experiment on HeLa and in the experiment with MCF7 were 630 nM and 500 nM, respectively.

As to `Cn1c(=O)c2c(c3ccccc31)OC(N)=C(C#N)C2c1ccc(F)c(Br)c1` (stereo not given), the 50% growth inhibitory concentration (GI50) in the experiment on HeLa stood at 270 nM; with MCF7 it was 810 nM.

Turning to `Cn1c(=O)c2c(c3ccccc31)OC(N)=C(C#N)C2c1cccc([N+](=O)[O-])c1` (stereo not given), the values for the GI50 with HeLa and in the experiment with MCF7 were 320 nM and 1100 nM, respectively.

As for `Cc1cc2c(c(=O)n1C)C(c1ccc(C(C)C)cc1)C(C#N)=C(N)O2` (stereo not given), the GI50 with HeLa is greater than 100000 nM. The outcome in the experiment on Jurkat [1] was inactive.

Turning to `COc1ccc(CCn2c(C)cc3c(c2=O)C(c2cc(OC)c(OC)c(OC)c2)C(C#N)=C(N)O3)cc1OC` (stereo not given), in the experiment with HeLa, the GI50 stood at 22700 nM. Further, the result in the experiment with Jurkat [1] was inactive.

Take `Cn1c(=O)c2c(c3ccccc31)OC(N)=C(C#N)C2c1ccncc1` (stereo not given): the GI50 was greater than 50000 nM with HeLa and 32000 nM with MCF7.

`Cn1c(=O)c2c(c3ccccc31)OC(N)=C(C#N)C2c1cccc(Cl)c1` (stereo not given): the values for the concentration for 50% growth inhibition (GI50) in the experiment on HeLa and with MCF7 were 150 nM and 2200 nM, respectively.

Regarding `Cn1c(=O)c2c(c3ccccc31)OC(N)=C(C#N)C2c1ccccc1[N+](=O)[O-]` (stereo not given), the GI50 in the experiment on HeLa stood at 5000 nM; with MCF7, 3500 nM.

As for `COc1ccc(C2C(C#N)=C(N)Oc3c2c(=O)n(C)c2ccccc32)cc1O` (stereo not given), the GI50 with HeLa and with MCF7 was greater than 50000 nM each time.

Take `Cc1cc2c(c(=O)n1C)C(c1cccc(Br)c1)C(C#N)=C(N)O2` (stereo not given): in the experiment on HeLa, the GI50 was determined as 6500 nM. Further, in the experiment on Jurkat [1], the outcome was Active.

As for `COc1ccc(C2C(C#N)=C(N)Oc3c2c(=O)n(C)c2ccccc32)cc1Br` (stereo not given), the values for the GI50 in the experiment with HeLa and in the experiment on MCF7 were 410 nM and 500 nM, respectively.

Turning to `CC(=O)O[C@H]1C(=O)[C@@]2(C)[C@H]([C@H](OC(=O)c3ccccc3)[C@]3(O)C[C@H](OC(=O)[C@H](O)[C@@H](NC(=O)c4ccccc4)c4ccccc4)C(C)=C1C3(C)C)[C@]1(OC(C)=O)CO[C@@H]1C[C@@H]2O`, the outcome in the experiment filed under Bos taurus [2] and in the experiment with Jurkat [3] was Active.

For the molecule `Cc1cc2c(c(=O)o1)C(c1cccc(Br)c1)C(C#N)=C(N)O2` (stereo not given), in the experiment with HeLa, the GI50 was greater than 100000 nM.

In the case of `Cn1c(=O)c2c(c3ccccc31)OC(N)=C(C#N)C2c1cccc(Cl)c1Cl` (stereo not given), the GI50 was 1800 nM with HeLa and greater than 50000 nM in the experiment on MCF7.

For `Cn1c(=O)c2c(c3ccccc31)OC(N)=C(C#N)C2c1cccc(Br)c1` (stereo not given), the GI50 was determined as 740 nM in the experiment with HeLa and 3 nM with MCF7.

With `Cn1c(=O)c2c(c3ccccc31)OC(N)=C(C#N)C2c1c(Cl)cccc1Cl` (stereo not given), the GI50 in the experiment with HeLa was greater than 50000 nM; in the experiment with MCF7 it was 36000 nM.

As for `CCOc1c(Br)cc(C2C(C#N)=C(N)Oc3cc(C)n(C)c(=O)c32)cc1OC` (stereo not given), in the experiment on HeLa, the GI50 is 1100 nM. The outcome in the experiment with Jurkat [1] was Active.

Consider `Cn1c(=O)c2c(c3ccccc31)OC(N)=C(C#N)C2c1cccc(F)c1` (stereo not given), for which the GI50 with HeLa turned out to be 300 nM; with MCF7, 1000 nM.

Consider `COc1cc(C2C(C#N)=C(N)Oc3cc(C)n(C)c(=O)c32)cc(Br)c1O` (stereo not given), for which the GI50 in the experiment with HeLa came out at 2700 nM. Besides, the outcome with Jurkat [1] was Active.

Turning to `Cn1c(=O)c2c(c3ccccc31)OC(N)=C(C#N)C2c1ccco1` (stereo not given), the concentration for 50% growth inhibition (GI50) in the experiment with HeLa worked out at 22000 nM; in the experiment with MCF7 it was 35000 nM.

For the molecule `COc1cc([C@@H]2c3cc4c(cc3[C@H](O)[C@H]3COC(=O)[C@H]23)OCO4)cc(OC)c1OC`, the outcome in the experiment filed under Bos taurus [4] was Active.

For `COc1cc(C2C(C#N)=C(N)Oc3c2c(=O)n(C)c2ccccc32)cc(Br)c1O` (stereo not given), the Activity in the experiment with Jurkat [5] is 47%; with Jurkat [6] it was “tde”; with Jurkat [9], 27%; in the experiment on Jurkat [10] it was 22%. Moreover, the outcome in the experiment filed under Bos taurus [4], in the experiment on Jurkat [7], in the experiment with Jurkat [8] and with Jurkat [11] was Active. For the same molecule, the figures for the GI50 with HeLa and in the experiment with MCF7 were 47 nM and 390 nM, respectively.

With `Cn1c(=O)c2c(c3ccccc31)OC(N)=C(C#N)C2c1ccccc1` (stereo not given), the GI50 with HeLa stood at 390 nM; in the experiment on MCF7 it was 3380 nM.

Turning to `COc1cc(C2C(C#N)=C(N)Oc3c2c(=O)n(C)c2ccccc32)cc([N+](=O)[O-])c1O` (stereo not given), the results for the GI50 in the experiment on HeLa and with MCF7 were 630 nM and 710 nM, respectively.

Regarding `COc1cc(C2C(C#N)=C(N)Oc3cc(C)n(C)c(=O)c32)cc(OC)c1OC` (stereo not given), the GI50 in the experiment on HeLa was 43300 nM.

On to `Cc1ccc(C2C(C#N)=C(N)Oc3c2c(=O)n(C)c2ccccc32)o1` (stereo not given), for which the results for the GI50 in the experiment with HeLa and with MCF7 were 3900 nM and 5100 nM, respectively.

Consider `Cn1c(=O)c2c(c3ccccc31)OC(N)=C(C#N)C2c1cc(Br)c(O)c(Br)c1` (stereo not given), for which the results for the concentration for 50% growth inhibition (GI50) with HeLa and in the experiment with MCF7 were 270 nM and 430 nM, respectively.

Take `Cn1c(=O)c2c(c3ccccc31)OC(N)=C(C#N)C2c1cccnc1` (stereo not given): the results for the GI50 in the experiment with HeLa and in the experiment with MCF7 were 2000 nM and greater than 50000 nM, respectively.

Consider `Cn1c(=O)c2c(c3ccccc31)OC(N)=C(C#N)C2c1cc(Br)cc(Br)c1` (stereo not given), for which the concentration for 50% growth inhibition (GI50) in the experiment on HeLa amounted to 77 nM; with MCF7, 75 nM.

Turning to `COc1cc(C2C(C#N)=C(N)Oc3c2c(=O)n(C)c2ccccc32)cc(Br)c1OC` (stereo not given), the Activity with Jurkat [5] is recorded as 49%; in the experiment on Jurkat [9] it was 20%; in the experiment on Jurkat [10], 28%. Further, the outcome in the experiment filed under Bos taurus [4], in the experiment on Jurkat [7] and with Jurkat [8] was Active. Moreover, the GI50 in the experiment on HeLa is 14 nM; in the experiment on MCF7 it was 380 nM.

`Cn1c(=O)c2c(c3ccccc31)OC(N)=C(C#N)C2c1ccc(Cl)c(Cl)c1` (stereo not given): the values for the 50% growth inhibitory concentration (GI50) with HeLa and with MCF7 were 300 nM and 2500 nM, respectively.

As to `COc1cc(C2C(C#N)=C(N)Oc3c2c(=O)n(C)c2ccccc32)cc(OC)c1OC` (stereo not given), the GI50 with HeLa worked out at 240 nM; with MCF7, 1000 nM.
